From ChEMBL document CHEMBL2401652 (J Med Chem, 2013)
Active and inactive are the calls of the source.

Experiments:
[1] = Binding affinity to DNA (unknown origin) at 100 uM after 2 hrs by UV-Vis absorption spectroscopic analysis
How it was run: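 DNA (100 μg/mL; stock 1.0 mg/mL in 50 mM Tris-HCl pH 7.5, 50 mM NaCl) with ligand fixed at 100 μM; incubated at 37 °C, then diluted six-fold; absorbance scanned 220–350 nm at 25 °C, 1 cm quartz cell; 260 nm band monitored.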

PANC-1 [2] = assay: Induction of apoptosis in human PANC1 cells assessed as procaspase-9 cleavage at 25 uM after 24 hrs by Western blot analysis; format: functional, cell-based
How it was run: (§1)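 Cells (1.5 × 10^6) exposed 24 h to compound (25 or 50 μM). 50 μg protein per lane resolved on 10% SDS-PAGE and transferred to nitrocellulose. Membrane blocked in 2% TBS-BSA, then probed with primary antibody overnight at 4 °C and HRP secondary. Detection by ECL, with β-actin as loading control. Untreated control run in parallel.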

PANC-1 [3] = assay: Induction of apoptosis in human PANC1 cells assessed as procaspase-8 cleavage at 25 uM after 24 hrs by Western blot analysis; format: functional, cell-based
How it was run: (§2)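 Cells (1.5 × 10^6) treated 24 h at 25 or 50 μM; 50 μg protein per lane on 10% SDS-PAGE, nitrocellulose, 2% TBS-BSA block, primary antibody overnight at 4 °C, HRP secondary, ECL detection; β-actin loading control; untreated controls in parallel.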

T98G [4] = assay: Induction of apoptosis in human T98G cells assessed as procaspase-9 cleavage at 25 uM after 24 hrs by Western blot analysis; format: functional, cell-based; how it was run: as §1
PANC-1 [5] = assay: Induction of apoptosis in human PANC1 cells assessed as procaspase-7 cleavage at 25 uM after 24 hrs by Western blot analysis; format: functional, cell-based; how it was run: as §2
T98G [6] = assay: Induction of apoptosis in human T98G cells assessed as procaspase-8 cleavage at 25 uM after 24 hrs by Western blot analysis; format: functional, cell-based; how it was run: as §1
PANC-1 [7] = assay: Downregulation of total Bid expression in human PANC1 cells at 25 uM after 24 hrs by Western blot analysis; format: functional, cell-based; how it was run: as §2
PANC-1 [8] = assay: Downregulation of Bcl-xL expression in human PANC1 cells at 25 uM after 24 hrs by Western blot analysis; format: functional, cell-based; how it was run: as §2
T98G [9] = assay: Downregulation of total Bid expression in human T98G cells at 25 uM after 24 hrs by Western blot analysis; format: functional, cell-based; how it was run: as §2
T98G [10] = assay: Induction of apoptosis in human T98G cells assessed as procaspase-7 cleavage at 25 uM after 24 hrs by Western blot analysis; format: functional, cell-based; how it was run: as §1
T98G [11] = assay: Downregulation of Bcl-xL expression in human T98G cells at 25 uM after 24 hrs by Western blot analysis; format: functional, cell-based; how it was run: as §2
T98G [12] = assay: Induction of apoptosis in human T98G cells assessed as induction of DNA damage at 20 uM after 24 hrs by comet assay relative to untreated control; format: functional
How it was run: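 T98G cells (1 × 10^5) treated 24 h with 0 or 20 μM. About 20000 cells embedded in 0.5% low-melting agarose and lysed overnight at 4 °C at pH 10. Alkaline electrophoresis (pH 13) for 30 min at 300 mA at 4 °C, then ethidium bromide staining. Tail length (nucleus centre to tail tip) from ≥20 comets, reported as mean ± SD.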

U-373MG ATCC [13] = assay: Cytotoxicity against human U373MG cells assessed as induction of morphological changes at 30 uM after 12 hrs by phase contrast microscopic analysis; format: functional, cell-based
How it was run: (§3)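 U373MG glioma cells exposed to 30 μM for 3 or 12 h; shape and density examined by phase contrast microscopy against untreated cells.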

K562 = assay: Cytotoxicity against human K562 cells assessed as growth inhibition after 24 hrs by MTT assay; format: functional, cell-based
How it was run: (§4)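 Log-phase cells (1 × 10^4 per well) treated 24 h with 0–30 μM at 37 °C, 5% CO2, in triplicate; MTT added for final 3 h; vehicle 0.15% ethanol; IC50 from three separate days, mean ± SE.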

T98G [14] = assay: Cytotoxicity against human T98G cells assessed as growth inhibition after 24 hrs by MTT assay; format: functional, cell-based; how it was run: as §4
HCT-116 = assay: Cytotoxicity against human HCT116 cells assessed as growth inhibition after 24 hrs by MTT assay; format: functional, cell-based; how it was run: as §4
PANC-1 [15] = assay: Cytotoxicity against human PANC1 cells assessed as growth inhibition after 24 hrs by MTT assay; format: functional, cell-based; how it was run: as §4
A549 = assay: Cytotoxicity against human A549 cells assessed as growth inhibition after 24 hrs by MTT assay; format: functional, cell-based; how it was run: as §4
PANC-1 [16] = assay: Induction of apoptosis in human PANC1 cells assessed as PARP cleavage at 25 uM after 24 hrs by Western blot analysis; format: functional, cell-based; how it was run: as §2
T98G [17] = assay: Induction of apoptosis in human T98G cells assessed as PARP cleavage at 25 uM after 24 hrs by Western blot analysis; format: functional, cell-based; how it was run: as §1
U-373MG ATCC [18] = assay: Cytotoxicity against human U373MG cells assessed as induction of morphological changes at 30 uM after 3 hrs by phase contrast microscopic analysis; format: functional, cell-based; how it was run: as §3
U-373MG ATCC [19] = assay: Cytotoxicity against human U373MG cells assessed as induction of morphological changes at 30 uM up to 24 hrs by phase contrast microscopic analysis; format: functional, cell-based

COc1ccc2c(c1)[nH]c1c3c(c(C)cc12)O[C@](C)(CCC=C(C)C)C=C3
active: Activity [1] | growth inhibition (GI) (K562) | growth inhibition (GI) (T98G [14]) | growth inhibition (GI) (HCT-116) | growth inhibition (GI) (PANC-1 [15]) | growth inhibition (GI) (A549)
inactive: Activity (PANC-1 [2]) | Activity (PANC-1 [3]) | Activity (T98G [4]) | Activity (PANC-1 [5]) | Activity (T98G [6]) | Activity (PANC-1 [7]) | Activity (PANC-1 [8]) | Activity (T98G [9]) | Activity (T98G [10]) | Activity (T98G [11]) | Activity (T98G [12]) | Activity (U-373MG ATCC [13]) | Activity (PANC-1 [16]) | Activity (T98G [17])

CC(=O)Oc1ccc2c(c1)[nH]c1c3c(c(C)cc12)O[C@](C)(CCC=C(C)C)C=C3
active: Activity (U-373MG ATCC [13]) | Activity (U-373MG ATCC [19]) | growth inhibition (GI) (K562) | growth inhibition (GI) (T98G [14]) | growth inhibition (GI) (HCT-116) | growth inhibition (GI) (PANC-1 [15]) | growth inhibition (GI) (A549)
inactive: Activity (U-373MG ATCC [18])
